Source: ChEMBL document CHEMBL1154420, “Role of a qnr-like gene in the intrinsic resistance of Enterococcus faecalis to fluoroquinolones” (2007)
In brackets after ≈: the same amount, converted by molar mass. Activity calls are given as the source filed them. The calls are words filed in the database; no cut-off is given here.

What was measured:
Lactococcus lactis [1] = test: Antibacterial activity against Lactococcus lactis IL-1419 containing ORI23::qnr-cat promoter mutant by twofold dilution method; assay type: functional
Summary of the method: (§1)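 Heterologous hosts carrying pORI23 or pORI23::qnr-cat (cat reporter downstream of qnr); MICs of ofloxacin, ciprofloxacin, levofloxacin, sparfloxacin and moxifloxacin by standard twofold dilution. Transformants selected on erythromycin 500 μg/ml plus chloramphenicol 20 μg/ml (E. coli DH10B) or erythromycin 5 μg/ml plus chloramphenicol 5 μg/ml (S. aureus, L. lactis). Blood-supplemented agar for L. lactis.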

Escherichia coli [2] = test: Antibacterial activity against Escherichia coli DH10B by twofold dilution method; assay type: functional; conditions: K-12 substr. DH10B; summary of the method: as §1
Escherichia coli [3] = test: Antibacterial activity against Escherichia coli DH10B containing ORI23 promoter by twofold dilution method; assay type: functional; conditions: K-12 substr. DH10B; summary of the method: as §1
Escherichia coli [4] = test: Antibacterial activity against Escherichia coli DH10B containing ORI23::qnr-cat promoter mutant by twofold dilution method; assay type: functional; conditions: K-12 substr. DH10B; summary of the method: as §1
Staphylococcus aureus [5] = test: Antibacterial activity against Staphylococcus aureus RN4220 containing ORI23::qnr-cat promoter mutant by twofold dilution method; assay type: functional; summary of the method: as §1
Lactococcus lactis [6] = test: Antibacterial activity against Lactococcus lactis IL-1419 by twofold dilution method; assay type: functional
Summary of the method: (§2)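 Heterologous-expression MIC by standard twofold dilution; L. lactis IL-1419 transformed with pORI23 vector or pORI23::qnr-cat by electroporation, selected on erythromycin 5 μg/ml plus chloramphenicol 5 μg/ml; routine growth at 37°C on TS agar with 10% horse blood.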

Lactococcus lactis [7] = test: Antibacterial activity against Lactococcus lactis IL-1419 containing ORI23 promoter by twofold dilution method; assay type: functional; summary of the method: as §2
Staphylococcus aureus [8] = test: Antibacterial activity against Staphylococcus aureus RN4220 by twofold dilution method; assay type: functional; summary of the method: as §1
Staphylococcus aureus [9] = test: Antibacterial activity against Staphylococcus aureus RN4220 containing ORI23 promoter by twofold dilution method; assay type: functional; summary of the method: as §1
Enterococcus faecalis [10] = test: Antibacterial activity against Enterococcus faecalis JH2-2 by broth microdilution method; assay type: functional
Enterococcus faecalis [11] = test: Antibacterial activity against Enterococcus faecalis JH2-2-omega-pG1KT mutant with inactivated qnr gene by broth microdilution method; assay type: functional
Enterococcus faecalis [12] = test: Antibacterial activity against Enterococcus faecalis JH2-2-delta-pG1KT mutant by broth microdilution method; assay type: functional
Enterococcus faecalis [13] = test: Antibacterial activity against Enterococcus faecalis JH2-2 containing ORI23 promoter by broth microdilution method; assay type: functional
Summary of the method: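 Broth microdilution MIC in Mueller-Hinton broth per CA-SFM, three independent experiments; JH2-2 host carrying pORI23 vector. Narrow dilution series: ofloxacin 1–128 μg/ml (1, 1.5, 2 … 8, 16, 32, 64, 128), ciprofloxacin 0.5–64 μg/ml (0.5, 0.75, 1 … 4, 8, 16, 32, 64). Growth at 37°C.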

Enterococcus faecalis [14] = test: Antibacterial activity against Enterococcus faecalis JH2-2-omega-pG1KT/pORI23::qnr-cat mutant with qnr gene complementation by broth microdilution method; assay type: functional
Enterococcus faecalis [15] = test: Antibacterial activity against Enterococcus faecalis JH2-2 containing ORI23::qnr-cat promoter mutant overexpressing qnr by broth microdilution method; assay type: functional
Escherichia coli [16] = test: Inhibition of Escherichia coli DNA gyrase-mediated Escherichia coli pBR322 DNA supercoiling at 1 ug/mL in presence of 0.9 uM histidine6-tagged Enterococcus faecalis qnr protein preincubated before compound administration by agarose gel electrophoresis
Summary of the method: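 Dialyzed C-terminal His6-tagged Qnr (from E. coli BL21(DE3), IPTG 1 mM, Ni-NTA purified, 0.9 μM) preincubated with E. coli gyrase 1 h at 25°C before drug; then 1 U gyrase, 0.5 μg relaxed pBR322, buffer with 1 mM ATP, pH 7.5, 37°C 30 min; readout by 1% agarose gel, ethidium bromide.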

Escherichia coli [17] = test: Inhibition of Escherichia coli DNA gyrase-mediated Escherichia coli pBR322 DNA supercoiling at 1 ug/mL by agarose gel electrophoresis
Summary of the method: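 Supercoiling assay: 1 U purified E. coli gyrase with 0.5 μg relaxed pBR322 in 35 mM Tris-HCl pH 7.5, 24 mM KCl, 4 mM MgCl2, 2 mM DTT, 1.8 mM spermidine, 1 mM ATP, 6.5% glycerol, 0.1 mg/ml albumin; drug incubated 1 h 25°C then 30 min 37°C; topoisomers resolved on 1% agarose, ethidium bromide, 16 h at 3.5 V/cm.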

Enterococcus faecalis [18] = test: microbe, parasite or virus in culture; conditions: ATCC 29212

Row | SMILES | MIC (Lactococcus lactis [1]) [µg/mL] | MIC (Escherichia coli [2]) [µg/mL] | MIC (Escherichia coli [3]) [µg/mL] | MIC (Escherichia coli [4]) [µg/mL] | MIC (Staphylococcus aureus [5]) [µg/mL] | MIC (Lactococcus lactis [6]) [µg/mL] | MIC (Lactococcus lactis [7]) [µg/mL] | MIC (Staphylococcus aureus [8]) [µg/mL] | MIC (Staphylococcus aureus [9]) [µg/mL] | MIC (Enterococcus faecalis [10]) [µg/mL] | MIC (Enterococcus faecalis [11]) [µg/mL] | MIC (Enterococcus faecalis [12]) [µg/mL] | MIC (Enterococcus faecalis [13]) [µg/mL] | MIC (Enterococcus faecalis [14]) [µg/mL] | MIC (Enterococcus faecalis [15]) [µg/mL] | Activity (Escherichia coli [16]) | Activity (Escherichia coli [17]) | MIC (Enterococcus faecalis [18]) [µg/mL]
1 | COc1c(N2C[C@@H]3CCCN[C@@H]3C2)c(F)cc2c(=O)c(C(=O)O)cn(C3CC3)c12 [MOXIFLOXACIN] | 1 (≈ 2.49 µM) | 0.002 (≈ 0.00498 µM) | 0.002 (≈ 0.00498 µM) | 0.032 (≈ 0.0797 µM) | 0.25 (≈ 0.623 µM) | 0.25 (≈ 0.623 µM) | 0.25 (≈ 0.623 µM) | – | – | – | – | – | – | – | – | – | – | –
2 | C[C@H]1COc2c(N3CCN(C)CC3)c(F)cc3c(=O)c(C(=O)O)cn1c23.C[C@H]1COc2c(N3CCN(C)CC3)c(F)cc3c(=O)c(C(=O)O)cn1c23.O [LEVOFLOXACIN] | 2 | – | – | 0.125 | 1 | 0.5 | 0.5 | 0.25 | 0.25 | – | – | – | – | – | – | – | – | –
3 | C[C@@H]1CN(c2c(F)c(N)c3c(=O)c(C(=O)O)cn(C4CC4)c3c2F)C[C@H](C)N1 [SPARFLOXACIN] | 4 (≈ 10.2 µM) | 0.002 (≈ 0.0051 µM) | 0.004 (≈ 0.0102 µM) | 0.064 (≈ 0.163 µM) | 1 (≈ 2.55 µM) | 0.5 (≈ 1.27 µM) | 0.5 (≈ 1.27 µM) | 0.125 (≈ 0.319 µM) | 0.125 (≈ 0.319 µM) | – | – | – | – | – | – | – | – | –
4 | O=C(O)c1cn(C2CC2)c2cc(N3CCNCC3)c(F)cc2c1=O [CIPROFLOXACIN] | – | – | – | 0.032 (≈ 0.0966 µM) | 2 (≈ 6.04 µM) | 2 (≈ 6.04 µM) | 2 (≈ 6.04 µM) | – | – | 1.5 (≈ 4.53 µM) | 0.75 (≈ 2.26 µM) | 1.75 (≈ 5.28 µM) | 2 (≈ 6.04 µM) | 8 (≈ 24.1 µM) | 8 (≈ 24.1 µM) | – | – | –
5 | CC1COc2c(N3CCN(C)CC3)c(F)cc3c(=O)c(C(=O)O)cn1c23 (centres undefined) [OFLOXACIN] | 4 (≈ 11.1 µM) | – | – | 0.125 (≈ 0.346 µM) | 2 (≈ 5.53 µM) | 1 (≈ 2.77 µM) | 1 (≈ 2.77 µM) | 0.5 (≈ 1.38 µM) | 0.5 (≈ 1.38 µM) | 3 (≈ 8.3 µM) | 1.5 (≈ 4.15 µM) | 3 (≈ 8.3 µM) | 3.5 (≈ 9.69 µM) | 32 (≈ 88.6 µM) | 32 (≈ 88.6 µM) | inactive | Active | 2 (≈ 5.53 µM)
